Compounds with a hit are over-represented: about 2.2% of the library has one in this group of screens.
Ba/F3 V617F tox: reduce viability of Ba/F3 cells dependent on JAK2V617F | 220,000 tested, 1.1% active | inhibition, % at 5.6 µM | Ba/F3 EpoR-JAK2V617F viability, ATP luminescence;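 active = inhibition above the campaign mean plus 3 SD over all tested compounds, cut at about 24% in these data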;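 also: cytokine-independent growth of Ba/F3 cells driven by EpoR plus mutant JAK2; 0% = DMSO-treated cells and 100% = JAK inhibitor I control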
b-catenin transl: alters nuclear translocation of beta-catenin in HeLa cells; immunofluorescence imaging; nuclear translocation activity, % at 5 µM; 190,000 tested, 0.3% active;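 active = nuclear translocation activity above 50% at 5 µM, with a well cell count of 50 or more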;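 also: per-cell ratio of nuclear to cytoplasmic median beta-catenin stain intensity; plate controls were DMSO negative control for no effect and GSK-3 inhibitor IX positive control for full effect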
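Signal – beta-catenin immunofluorescence imaging with DAPI · Test system – human HeLa cell line · Dosing – 5 µM primary single dose, 0.1% DMSO, 0.02–20 µM confirmation series · Measure – % activation, nuclear-to-cytoplasmic median beta-catenin signal ratio per cell · Incubation – 24 h compound exposure at 37°C, 5% CO2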
MT stabilize HCS: stabilizes microtubules in HeLa cells; HeLa tubulin immunostaining HCS, 24 h; share of cells brighter than vehicle mean+2SD; % tubulin-high responders, % at 10 µM; 200,000 tested, 0.83% active; AID 2205;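 active = plate Z-score above 3 for both tubulin-high and condensed-nucleus cell shares, with cell loss under 80%, at 10 µM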;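 also: anti alpha tubulin signal scored within the nucleus-defined area of each cell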
APP 5UTR inh: APP translation inhibition; AID 1285; SH-SY5Y APP 5'UTR-luciferase reporter, luminescence; 190,000 tested, 0.82% active; inhibition, % at 2 µM;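 active = inhibition above a set limit, derived from the sample mean plus 3 SD, cut at about 45% in these data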
IEC-6 cytotox: kills IEC-6 intestinal cells in KLF5 counter-screen. 290,000 tested, 0.78% active. inhibition, % at 5 µM. IEC-6 cytotoxicity, luminescence viability; in the data active = inhibition above about 22%;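 also: 0% = plate median of test compound wells and 100% = cytotoxic reference compound wells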
BaF3 parental: reduces parental Ba/F3 cell viability, JAK2V617F counter-screen; CellTiter-Glo ATP luminescence; inhibition, % at 5.6 µM; 220,000 tested, 1.1% active;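 active = inhibition above a per-campaign cutoff, the mean inhibition of all tested compounds plus 3 SD, cut at about 27% in these data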;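 also: 0% = DMSO wells and 100% = JAK Inhibitor I control wells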
An asterisk follows results filed as active; x = not tested or not shown.

SMILES	Ba/F3 V617F tox	b-catenin transl	MT stabilize HCS	APP 5UTR inh	IEC-6 cytotox	BaF3 parental
O=C(Cn1ncc(Cl)c(Cl)c1=O)N1CCN(S(=O)(=O)c2ccc3ccccc3c2)CC1	1.3	1.1	7.9	94.0*	10.0	2.4
C=CCn1cc(/C=N/Nc2nc3ccccc3[nH]2)c2ccccc21	0.7	1.1	2.8	-39.6	22.8*	3.5
Cc1ccc(C(=O)COC(=O)c2cccc(NC(=O)c3ccc([N+](=O)[O-])cc3[N+](=O)[O-])c2)cc1	0.3	x	34.5*	-163.5	-3.3	3.3
CCCn1c(/C=N/Nc2nc3ccccc3[nH]2)nc2ccccc21	-1.7	-1.3	4.8	73.8*	-6.8	2.5
Cc1ccc(S(=O)(=O)NCc2ccc(C(=O)NC3CCCCC3)cc2)cc1	x	x	x	x	-4.8	x
Cc1ccc(NC(=O)Cn2nnc(-c3ccccc3NC(=O)c3cccs3)n2)cc1	0.2	58.1*	21.0*	-13.9	7.0	4.9
O=C(CSc1nnc(Cc2ccccc2)o1)N1CCc2ccccc21	-0.4	-7.9	4.3	-0.5	-4.0	3.6
CCOc1ccc(NC(=O)Cn2nnc(-c3ccccc3NC(=O)CC)n2)cc1	0.1	0.9	4.3	-19.8	-2.4	5.5
Cc1cc(C(=O)Nc2ccc3ccccc3c2)c(C)o1	x	x	x	x	2.4	x
C/C(=N\NC(=O)C(c1ccccc1)c1ccccc1)c1ccccn1	5.2	x	3.1	69.0*	-2.2	12.2
COc1cc(-c2onc3ccc(Br)cc23)cc(OC)c1OC	69.2*	32.6	7.7*	72.7*	1.7	78.7*
Cc1ccccc1Cn1ccc(=NCc2ccccc2)cc1	100.2*	0.1	2.5	2.5	15.3	79.0*
Cc1nc2c(-c3ccccc3)c(C)nn2c(C)c1CCC(=O)O	0.1	-0.5	3.8	-1.7	2.9	3.9
CCc1ccc(CCC(=O)Nc2sc3c(c2C#N)CCCC3)o1	1.1	63.7*	16.7*	-4.7	18.8	3.2
OCc1ccc(O)c2ncccc12	66.6*	-1.1	2.1	36.2	-6.2	31.9*
CCOP(=O)(/C(C#N)=C(\C)O)c1ccccc1 (centres undefined)	6.6	-1.9	1.4	-8.0	0.9	81.3*
N=c1ccn(CC(=O)c2ccc(-c3ccccc3)cc2)cc1	98.1*	2.1	14.4	7.5	3.7	75.3*
COc1ccc(C[C@H]2CN3C(=NC[C@H]3Cc3ccccc3)N2CCNC(=O)c2ccc(C)c(Br)c2)cc1	x	63.3*	x	x	x	x
N#Cc1c(NC(=O)c2cccnc2)sc2c1CCC2	41.3*	x	1.1	-0.5	18.6	42.0*
COc1cccc(N2CCN(Cc3nc4scc(-c5ccccc5)c4c(=O)[nH]3)CC2)c1	0.0	8.3	14.8*	-14.0	6.1	6.7
Cc1ccc(-c2nn(-c3cccc(F)c3)cc2CNCc2cccnc2)o1	0.8	-2.3	1.8	-23.3	1.4	7.8
CCN(CC)c1ccc(C(=O)n2cnc3ccccc32)cc1	-3.0	6.4	22.2*	-23.5	-0.1	1.6
CC(C)c1ccc(NC2CCCN(C(=O)c3cccs3)C2)cc1 (centres undefined)	x	x	x	x	0.8	x
COc1ccc(N(CC(=O)Nc2cc(Cl)ccc2OC)S(=O)(=O)c2c(C)noc2C)cc1	8.0	-0.4	15.7*	53.8*	2.8	54.3*
CC1CN(c2nnc(NC(=O)c3ccccc3)s2)CC(C)O1 (centres undefined)	0.2	-5.0	2.8	-12.0	-2.8	2.2
SMILES	Ba/F3 V617F tox	b-catenin transl	MT stabilize HCS	APP 5UTR inh	IEC-6 cytotox	BaF3 parental
CSc1ncc(Cl)c(C(=O)Nc2cccc3ccccc23)n1	-1.4	-0.7	2.8	-7.9	3.6	1.6
Cc1cc(/C=N/n2cnnc2)c(C)n1-c1ccc(OCc2ccc(Cl)cc2Cl)cc1	-0.2	x	2.2	50.9*	-1.5	5.3
Cc1cc(C)cc(N=Cc2[nH]c3ccc(Br)c(Cl)c3c2O)c1	-6.6	-1.2	31.0*	-9.2	12.7	0.0
CCCOCc1ccc(O)c2ncccc12	-3.5	1.0	x	x	2.3	2.6
COc1ccccc1N1CCN(C(=O)c2oc3cc(C)cc(C)c3c2C)CC1	-4.4	1.0	24.8*	-11.6	-4.7	-0.9
COc1ccc(S(=O)(=O)N2c3ccccc3OCC2C)cc1 (centres undefined)	72.0*	110.6*	17.7*	95.6*	78.6*	73.2*
CN(CCC#N)C(=O)CSc1nnc(-c2c[nH]c3ccccc23)o1	x	x	x	x	-4.6	x
Cc1cccc(N2CCN(c3nc(C)cc(C)c3C#N)CC2C)c1 (centres undefined)	x	x	x	x	-8.4	x
Cc1nn(C)c2ncc(C(=O)c3cc(F)ccc3O)cc12	-2.3	x	3.5	51.7*	-4.7	2.8
O=C(COc1ccc(C(=S)N2CCC(Cc3ccccc3)CC2)cc1)N1CCOCC1	-1.2	-3.7	2.3	2.2	1.7	2.1
CC(C)(C)c1ccc(C2C(C(=O)c3ccco3)=C(O)C(=O)N2CC2CCCO2)cc1 (centres undefined)	x	x	x	x	0.9	x
CSc1nnc(-c2sccc2OCc2ccc(C)cc2)n1C	-0.7	4.3	11.2	-3.4	-2.5	5.1
Cn1ncc(Cl)c1C(=O)Nc1nc2ccc(Cl)cc2s1	-2.6	0.5	3.5	-98.9	-0.2	36.9*
CC1CCCC(NCC(O)COC(c2ccc(F)cc2)c2ccc(F)cc2)C1C (centres undefined)	12.6	-4.4	2.3	-16.9	4.7	47.4*
C/C(=N\NC(=O)C1CCCN(S(=O)(=O)c2ccccc2)C1)c1ccncc1 (centres undefined)	1.4	-1.2	2.9	13.5	4.3	1.0
Cc1cc(/C=C2\SC(=Nc3ccccc3)NC2=O)c(C)n1-c1ccc(S(N)(=O)=O)cc1	28.3*	x	13.2	52.7*	-4.3	62.6*
CN(C)c1ccc(-n2cccc2/C=C/[N+](=O)[O-])cc1	-2.7	-1.1	4.3	-28.7	0.6	2.1
O=C(CCc1nnc(CCc2c[nH]c3ccccc23)o1)NC1CCC1	-4.4	-1.2	x	x	0.6	-0.5
CNC(=O)COc1coc(CN2CCN(c3cccc(Cl)c3)CC2)cc1=O	x	x	x	x	1.2	x
COc1ccc(S(=O)(=O)N2c3ccccc3OCC2C(C)(C)C)cc1 (centres undefined)	-2.7	8.8	13.7*	-0.7	0.5	2.2
CSc1ccc(/C=N/NC(=O)c2ccc(C)c(C)c2)cc1	1.9	1.1	23.9*	8.1	8.4	1.8
O=C(Nc1nccs1)[C@@H]1CCCN1C(=O)c1cccs1	-1.6	-5.0	4.3	-7.5	-4.9	104.1*
CC(C)CNC(=O)NC(=O)COC(=O)Cn1cnc2ccccc2c1=O	-3.0	-1.3	3.2	13.6	1.6	-5.2
Cc1ccc(Oc2c(C(N)=O)cc([N+](=O)[O-])cc2[N+](=O)[O-])cc1	-5.9	x	1.6	10.1	-4.3	-1.5

Bioassay records: PubChem BioAssay, several laboratories
